Source: article PMC5797669 (Cellular signalling, 2016)
Where no end group is shown, it is not given here.

How the values were obtained:
[1] = target: hY4R point mutant S^7.100/103A, C-terminally fused to RLuc8 (human) (UniProt P50391); test: FRET or BRET
[2] = target: hY4R deletion mutant Δ7.97, C-terminally fused to RLuc8 (human) (UniProt P50391); test: FRET or BRET
[3] = target: hY4R deletion mutant Δ7.93, C-terminally fused to RLuc8 (human) (UniProt P50391); test: FRET or BRET
[4] = target: hY4R point mutant S^7.93/96A, C-terminally fused to RLuc8 (human) (UniProt P50391); test: FRET or BRET
hY4R point mutant S^7.93/96A, C-terminally fused to RLuc8 (human), sequence (P50391 whole entry, change not shown, the tested form may be a part): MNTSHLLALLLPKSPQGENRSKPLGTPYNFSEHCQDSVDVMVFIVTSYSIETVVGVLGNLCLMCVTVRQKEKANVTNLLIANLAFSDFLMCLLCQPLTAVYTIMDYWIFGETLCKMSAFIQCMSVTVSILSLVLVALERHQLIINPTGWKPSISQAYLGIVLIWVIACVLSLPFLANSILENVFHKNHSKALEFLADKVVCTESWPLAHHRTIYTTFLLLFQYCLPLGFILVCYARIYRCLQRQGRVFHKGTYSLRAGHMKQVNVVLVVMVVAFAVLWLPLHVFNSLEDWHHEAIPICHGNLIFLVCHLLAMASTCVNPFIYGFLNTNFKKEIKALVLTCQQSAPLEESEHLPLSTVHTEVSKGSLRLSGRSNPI

[5] = target: hY4R point mutant T^7.87/90A, C-terminally fused to RLuc8 (human) (UniProt P50391); test: FRET or BRET
hY4R point mutant T^7.87/90A, C-terminally fused to RLuc8 (human), sequence (P50391 whole entry, stated change not applied, the tested form may be a part): as the sequence (P50391 whole entry, change not shown, the tested form may be a part) above

[6] = target: hY4R deletion mutant Δ7.78, C-terminally fused to RLuc8 (human) (UniProt P50391); test: FRET or BRET
hY4R deletion mutant Δ7.78, C-terminally fused to RLuc8 (human), sequence (P50391 whole entry, stated change not applied, the tested form may be a part): as the sequence (P50391 whole entry, change not shown, the tested form may be a part) above

[7] = target: hY4R point mutant S^7.80/86A, C-terminally fused to RLuc8 (human) (UniProt P50391); test: FRET or BRET
hY4R point mutant S^7.80/86A, C-terminally fused to RLuc8 (human), sequence (P50391 whole entry, change not shown, the tested form may be a part): as above

[8] = target: hY4R point mutant E^7.78/79/81A, C-terminally fused to RLuc8 (human) (UniProt P50391); test: FRET or BRET
hY4R point mutant E^7.78/79/81A, C-terminally fused to RLuc8 (human), sequence (P50391 whole entry, change not shown, the tested form may be a part): as above

hY4R point mutants = test: [^125I]-hPP cell surface binding assay; parameters: species or system human; conditions: all point mutants; HEK293; compared to WT (set to 100%)
Outline: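 EYFP-fused receptor constructs transiently expressed in HEK293: 7 µg receptor DNA per 6-well by Lipofectamine 2000. Cells re-seeded next day into poly-D-lysine-coated 48-well plates and grown to confluence. Specific [125I]-hPP binding of each mutant expressed relative to wild-type receptor specific binding.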

hY4R S^7.100/103A = hY4R S^7.100/103A (Homo sapiens, UniProt P50391, S369A/S372A); test: TAMRA-hPP ligand uptake by fluorescence microscopy; assay type: cell-based; conditions: HEK293, 100 nM, 60 min, acidic wash pH 3.0, Mean ± S.E.M., n ≥ 4
hY4R S^7.100/103A, sequence (P50391 whole entry S369A/S372A): as the sequence (P50391 whole entry, change not shown, the tested form may be a part) above, with S369A, S372A counted along it
Outline: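 HEK293 cells on slides at 70–80% confluence, transfected (Lipofectamine 2000) with 1 µg receptor plasmid. Next day, starved 30 min at 37 °C in Opti-MEM, optionally with Hoechst33342. […] Intracellular fluorescence quantified per cell, ≥10 cells per experiment.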

[9] = target: N-terminally HA-tagged hY4R wild type fused to enhanced yellow fluorescent protein (human, UniProt P50391 1-375); test: radioligand binding
N-terminally HA-tagged hY4R wild type fused to enhanced yellow fluorescent protein, sequence (P50391 whole entry, the tested form may be a part): as the sequence (P50391 whole entry, change not shown, the tested form may be a part) above

hY4R deletion mutant Δ7.97, C-terminally fused to RLuc8 (human), sequence (P50391 whole entry, stated change not applied, the tested form may be a part): as the sequence (P50391 whole entry, change not shown, the tested form may be a part) above
hY4R point mutant S^7.100/103A, C-terminally fused to RLuc8 (human), sequence (P50391 whole entry, stated change not applied, the tested form may be a part): as the sequence (P50391 whole entry, change not shown, the tested form may be a part) above
hY4R deletion mutant Δ7.93, C-terminally fused to RLuc8 (human), sequence (P50391 whole entry, stated change not applied, the tested form may be a part): as the sequence (P50391 whole entry, change not shown, the tested form may be a part) above

Bovine arrestin-3 N-terminally fused to Venus (from UniProt P32120 1-420) (natural protein)
arr-3 recruitment, maximum net BRET (% of WT) [1]: 95%
arr-3 recruitment, maximum net BRET (% of WT) [2]: 186%
arr-3 recruitment, maximum net BRET (% of WT) [3]: 174%
arr-3 recruitment, maximum net BRET (% of WT) [4]: 49%
arr-3 recruitment, maximum net BRET (% of WT) [5]: 51%
arr-3 recruitment, maximum net BRET (% of WT) [6]: 1%
arr-3 recruitment, maximum net BRET (% of WT) [7]: 33%
arr-3 recruitment, maximum net BRET (% of WT) [8]: 25%

[^125I]-hPP: radioligand used in binding experiments
cell surface expression ([^125I]-hPP binding) (hY4R point mutants): > 78%

TAMRA-hPP: hPP-derivative that was N-terminally modified with a TAMRA fluorophore
TAMRA-hPP uptake (intracellular fluorescence) (hY4R S^7.100/103A): 78 ± 11%

B1: [^125I]-labelled human pancreatic polypeptide (peptide, UniProt P01298 30-65, looked up)
peptide: APLEPVYPGDNATPEQMAQYAADLRRYINMLTRPRY-NH2
modifications: also: 125I label (position not given here)
specific binding (% of WT) [9]: 100%
